Assay results: PMC9382226 (Inorganic chemistry, 2022)
“Also recorded” adds a separate entry of the source.

Experiments:
[1] = format: binding; conditions: [UO2^2+]tot = 10^−6 M, [L]tot = 10^−5 M, 25 °C, I = 0.1 M KCl
[2] = Ligand protonation constants by potentiometric titration; format: physicochemical; conditions: 25 °C, I = 0.1 M KCl
[3] = format: binding; conditions: for k2 (pH 7.4), second-order rate constant for complexation of UO2^2+: TRIS buffer pH 7.4, 25 °C; for k2 (pH 5), second-order rate constant for complexation of UO2^2+: aqueous citrate buffer pH 5, 25 °C
mice = experiment: Ex vivo biodistribution of uranium in mice by ICP-MS; conditions: for stability of the uranium complex in vivo: biodistribution, label is the ligand of the complex; for uranium uptake in bone (tibia) / clearance from blood / uranium in soft organs (lung, liver, kidney, spleen): 4 mg/kg intravenous injection, ICP-MS; for uranium uptake in bone (tibia): 30 min, 2 h and 24 h
[4] = Ligand protonation constants by semi-batch spectrophotometric titration; format: physicochemical; conditions: 25 °C, I = 0.1 M KCl
How it was run: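 Semi-batch spectrophotometric titration of test ligands (those not titrated potentiometrically) at 25 °C, ionic strength 0.1 M with KCl as supporting electrolyte; protonation constants fitted from the titration data; uncertainty given as standard deviation of the last digit.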

[5] = Initial pH potentiometric experiments with UO2^2+; format: binding; conditions: lowest electrode-calibrated pH value of 2.4
[6] = Kinetic stability challenge with hydroxyapatite; format: physicochemical; conditions: 2000 equiv. HAP, 0.1 M TRIS, 37 °C, arsenazo III indicator
[7] = Aqueous solubility of the complexes; format: physicochemical; conditions: in words

SMILES | pUO2 (pH 7.4) = −log[UO2^2+]free [1] | k2 (pH 7.4), second-order rate constant for complexation of UO2^2+ [3] [M^−1 s^−1] | k2 (pH 5), second-order rate constant for complexation of UO2^2+ [3] [M^−1 s^−1] | stability of the uranium complex in vivo (mice) | uranium uptake in bone (tibia) (mice) | clearance from blood (mice) | uranium in soft organs (lung, liver, kidney, spleen) (mice) | further results
O=C(O)c1cccc(CNC2CCCCC2NCc2cccc(C(=O)O)n2)n1 (stereo not drawn) [H2CHXdedpa] | 17.72 | 1190 ± 150 | 1320 ± 140 | stable in vivo | – | – | – | pKa1 [2]: 9.39(2); pKa2 [2]: 6.43(6); pKa3 [2]: 3.15(6); pKa4 [2]: 2.40(8)
Oc1cccc2ccc(CNC3CCCCC3NCc3ccc4cccc(O)c4n3)nc12 (stereo not drawn) [H2CHXhox] | 19.98 | 2850 ± 380 | 140 ± 5 | – | – | – | – | pKa1 [4]: 10.95(9); pKa2 [4]: 10.18(2); pKa3 [4]: 8.72(7); pKa4 [4]: 5.37(2)
O=C(O)c1cccc(CNCCNCc2cccc(C(=O)O)n2)n1 [H2dedpa] | 17.46 | 450 ± 40 | 420 ± 28 | stable in vivo | – | – | – | pKa1 [2]: 8.95(3); pKa2 [2]: 6.32(6); pKa3 [2]: 3.15(6); pKa4 [2]: 2.28(7); free UO2^2+ present [5]: < 5%
Oc1cccc2ccc(CNCCNCc3ccc4cccc(O)c4n3)nc12 [H2hox] | 19.80 | 3420 ± 340 | 73 ± 5 | stable in vivo | – | – | – | pKa1 [4]: 11.0(1); pKa2 [4]: 10.10(8); pKa3 [4]: 8.63(5); pKa4 [4]: 6.1(3)
O.O.O.O.O.O.O=[N+]([O-])O.O=[N+]([O-])O.[O]=[U]=[O] [UO2(NO3)2·6H2O] | – | – | – | – | – | – | – | original uranium remaining in solution with HAP ([6]; after 12 h): 10%; uranium remaining in solution with HAP ([6]; by 120 h): undetectable
O=C([O-])c1cccc(CNC2CCCCC2NCc2cccc(C(=O)[O-])n2)n1.[O]=[U+2]=[O] (stereo not drawn) [[UO2(CHXdedpa)]] | – | – | – | – | minimal uptake in the bone | rapidly cleared from the blood | low but detectable values of uranium were found in the lung, liver and kidney | –
[O-]c1cccc2ccc(CNC3CCCCC3NCc3ccc4cccc([O-])c4n3)nc12.[O]=[U+2]=[O] (stereo not drawn) [[UO2(CHXhox)]] | – | – | – | – | – | – | – | aqueous solubility [7]: low solubility in water; also recorded: poor aqueous solubility; lethality upon injection (mice; intravenous injection): precipitation in the circulatory system upon injection causing lethality
O=C([O-])c1cccc(CNCCNCc2cccc(C(=O)[O-])n2)n1.[O]=[U+2]=[O] [[UO2(dedpa)]] | – | – | – | – | minimal uptake in the bone | rapidly cleared from the blood | low but detectable values of uranium were found in the lung, liver and kidney | –
[O-]c1cccc2ccc(CNCCNCc3ccc4cccc([O-])c4n3)nc12.[O]=[U+2]=[O] [[UO2(hox)]] | – | – | – | – | minimal uptake in the bone | rapidly cleared from the blood | significant accumulation of uranium in the lungs | –
